These results are taken from PMC3656655 (European journal of pharmacology, 2012).

Entries after “also recorded” stand apart in the source; their conditions may differ. Read-outs that look alike come from different tables or passages of the source.

Test [1] has as its target T1, hNET (Homo sapiens, UniProt P23975). Put plainly: Inhibition of hNET-mediated [3H]NE uptake into C6-hNET cells. The format is cell-based.
A further test deals with hDAT (Homo sapiens, UniProt Q01959). Nature of the test: Inhibition of hDAT-mediated [3H]DA uptake into HEK293-hDAT cells. The format is cell-based.
For test [2], the target named is T2, rDAT (Rattus norvegicus, UniProt P23977). Nature of the test: Drug-evoked [3H]MPP+ release via rDAT in rat striatal synaptosomes. Format: biochemical.
The next test concerns the target rSERT (Rattus norvegicus, UniProt P31652). Put plainly: Drug-evoked [3H]5-HT release via rSERT in rat brain synaptosomes. Format: biochemical. The note with it: for Fold more potent than methcathinone as [3H]5-HT releasing agent: SERT release.
Test [3] has as its target T3, hSERT (Homo sapiens, UniProt P31645). Nature of the test: Inhibition of hSERT-mediated [3H]5-HT uptake into human platelets. Format: cell-based.
The target of a further test is rNET (Rattus norvegicus, UniProt Q63380). Nature of the test: Drug-evoked [3H]MPP+ release via rNET in rat brain synaptosomes. The format is biochemical.
The subject of test [4] is horizontal locomotor activity. As to conditions: cited from earlier work; for Locomotor effects in vivo compared to methcathinone: ref Foley and Cozzi, 2003.
The test system of test [5] is extracellular dopamine in nucleus accumbens. Put plainly: In vivo microdialysis of nucleus accumbens, dialysate dopamine. The note with it: i.v.; for Effect on extracellular dopamine in nucleus accumbens: rat, methcathinone 0.3 then 1.0 mg/kg, 4-TFMAP 1.0 then 3.0 mg/kg. Further details: species or system rat. In a few lines: (§1)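 Male Sprague-Dawley rats (300–350 g) under pentobarbital anaesthesia (60 mg/kg i.p.) get a jugular catheter and a nucleus accumbens guide cannula (1.6 mm lateral, 1.6 mm anterior to bregma, 6.0 mm below dura). Next morning, dialysate is collected every 20 min and assayed for DA and 5-HT by HPLC-ECD. After three stable baselines, two i.v. doses in saline (1 mL/kg) are given 60 min apart, with sampling for 120 min. Data are % of mean baseline; n=6 saline, 7 per drug; two-way ANOVA with Bonferroni.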

For test [6], the system named is extracellular 5-HT in nucleus accumbens. Put plainly: In vivo microdialysis of nucleus accumbens, dialysate 5-HT. As to conditions: rat, i.v.; for Effect on extracellular 5-HT in nucleus accumbens: methcathinone 0.3 then 1.0 mg/kg, 4-TFMAP 1.0 then 3.0 mg/kg. The method in brief: as §1
For test [7], the system named is horizontal locomotor activity. Put plainly: Horizontal locomotor activity during microdialysis. As to conditions: rat, i.v.; methcathinone 0.3 then 1.0 mg/kg, 4-TFMAP 1.0 then 3.0 mg/kg. The format is in vivo. The method in brief: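 Horizontal activity is recorded by a photobeam ring (2.54 cm spacing) in a 43 cm cubic arena, where rats stay overnight and during microdialysis. It is binned every 20 min, from 60 min before to 120 min after two sequential i.v. injections given 60 min apart (saline vehicle, 1 mL/kg). Data are normalized to % of three pre-injection bins and compared with saline controls (n=6; drugs n=7) by two-way ANOVA with Bonferroni.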

Test [8] addresses T2, rDAT. The note with it: read-out: DAT [3H]DA uptake inhibition IC50, ref Cozzi et al., 1999; cited from earlier work.
Test [9] deals with T3, hSERT. As to conditions: read-out: SERT [3H]5-HT uptake inhibition IC50, ref Cozzi et al., 1999; cited from earlier work.
The target in test [10] is T1, hNET. As to conditions: read-out: NET [3H]NE uptake inhibition IC50, ref Cozzi et al., 1999; cited from earlier work.
Test [11] has as its system extracellular 5-HT in nucleus accumbens. As to conditions: ref Baumann et al., 2012; Kehr et al. (2011); cited from earlier work.
In test [12] the test system is extracellular dopamine in nucleus accumbens. The note with it: ref Baumann et al., 2012; Kehr et al. (2011); cited from earlier work.
The subject of another test is human SERT. As to conditions: read-out: KM as SERT substrate, racemic, ref Cozzi and Foley, 2003; cited from earlier work.
The mark [13] stands for this setting: SERT [3H]5-HT release EC50, rat brain synaptosomes, mean ±S.E.M.
Where [14] appears, read: read-out: NET [3H]MPP+ release EC50, mean ±S.E.M.

T2 sequence (P23977 whole entry): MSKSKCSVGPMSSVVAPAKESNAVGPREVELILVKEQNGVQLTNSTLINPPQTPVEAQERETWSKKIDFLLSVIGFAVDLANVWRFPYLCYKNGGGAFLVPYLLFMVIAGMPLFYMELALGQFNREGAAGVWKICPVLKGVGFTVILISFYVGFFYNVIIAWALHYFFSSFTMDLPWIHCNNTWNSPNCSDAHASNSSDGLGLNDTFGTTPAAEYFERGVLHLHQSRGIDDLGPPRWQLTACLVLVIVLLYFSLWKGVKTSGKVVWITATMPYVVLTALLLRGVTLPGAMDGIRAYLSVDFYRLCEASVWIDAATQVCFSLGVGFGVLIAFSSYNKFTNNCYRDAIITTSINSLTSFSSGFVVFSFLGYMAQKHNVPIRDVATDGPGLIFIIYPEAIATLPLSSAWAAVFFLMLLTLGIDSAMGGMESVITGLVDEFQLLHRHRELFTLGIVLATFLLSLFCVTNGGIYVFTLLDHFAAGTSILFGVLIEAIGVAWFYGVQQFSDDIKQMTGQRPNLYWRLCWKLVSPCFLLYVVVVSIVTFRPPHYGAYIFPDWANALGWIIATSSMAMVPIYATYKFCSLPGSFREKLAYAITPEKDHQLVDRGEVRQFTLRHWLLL
T1 sequence (P23975 whole entry): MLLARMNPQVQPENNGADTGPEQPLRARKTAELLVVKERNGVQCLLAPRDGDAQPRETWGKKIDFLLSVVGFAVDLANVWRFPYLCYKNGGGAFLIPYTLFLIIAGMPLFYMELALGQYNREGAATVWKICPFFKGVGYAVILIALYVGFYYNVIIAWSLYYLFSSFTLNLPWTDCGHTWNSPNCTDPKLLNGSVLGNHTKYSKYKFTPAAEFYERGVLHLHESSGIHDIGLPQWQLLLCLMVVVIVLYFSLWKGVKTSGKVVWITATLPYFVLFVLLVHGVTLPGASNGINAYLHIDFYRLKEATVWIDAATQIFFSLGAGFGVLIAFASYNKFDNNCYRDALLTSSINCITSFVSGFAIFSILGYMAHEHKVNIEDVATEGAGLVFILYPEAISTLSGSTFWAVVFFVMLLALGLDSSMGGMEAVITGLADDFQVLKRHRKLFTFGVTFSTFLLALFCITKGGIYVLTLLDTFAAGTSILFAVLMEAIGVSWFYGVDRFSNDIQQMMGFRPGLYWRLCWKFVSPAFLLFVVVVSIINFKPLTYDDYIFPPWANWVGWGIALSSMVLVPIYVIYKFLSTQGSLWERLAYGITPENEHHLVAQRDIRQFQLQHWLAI
T3 sequence (P31645 whole entry): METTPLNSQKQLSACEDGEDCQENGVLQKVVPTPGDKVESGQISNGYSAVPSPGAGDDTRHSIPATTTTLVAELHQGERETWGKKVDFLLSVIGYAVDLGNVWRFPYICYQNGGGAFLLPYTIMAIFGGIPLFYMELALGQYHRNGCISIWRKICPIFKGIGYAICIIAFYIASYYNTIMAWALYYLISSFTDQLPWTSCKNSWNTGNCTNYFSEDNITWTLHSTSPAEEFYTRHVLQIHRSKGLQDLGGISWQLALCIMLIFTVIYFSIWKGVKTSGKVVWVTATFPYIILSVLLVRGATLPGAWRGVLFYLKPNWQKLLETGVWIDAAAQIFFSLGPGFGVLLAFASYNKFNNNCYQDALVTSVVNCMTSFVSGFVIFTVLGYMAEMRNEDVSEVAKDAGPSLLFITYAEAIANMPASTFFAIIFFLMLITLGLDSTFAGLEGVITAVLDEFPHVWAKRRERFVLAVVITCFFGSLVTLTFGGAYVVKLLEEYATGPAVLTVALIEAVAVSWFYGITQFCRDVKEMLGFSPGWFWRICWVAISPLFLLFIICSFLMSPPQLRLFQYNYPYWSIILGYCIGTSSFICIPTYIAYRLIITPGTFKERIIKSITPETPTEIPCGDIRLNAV
hDAT, sequence (Q01959 whole entry): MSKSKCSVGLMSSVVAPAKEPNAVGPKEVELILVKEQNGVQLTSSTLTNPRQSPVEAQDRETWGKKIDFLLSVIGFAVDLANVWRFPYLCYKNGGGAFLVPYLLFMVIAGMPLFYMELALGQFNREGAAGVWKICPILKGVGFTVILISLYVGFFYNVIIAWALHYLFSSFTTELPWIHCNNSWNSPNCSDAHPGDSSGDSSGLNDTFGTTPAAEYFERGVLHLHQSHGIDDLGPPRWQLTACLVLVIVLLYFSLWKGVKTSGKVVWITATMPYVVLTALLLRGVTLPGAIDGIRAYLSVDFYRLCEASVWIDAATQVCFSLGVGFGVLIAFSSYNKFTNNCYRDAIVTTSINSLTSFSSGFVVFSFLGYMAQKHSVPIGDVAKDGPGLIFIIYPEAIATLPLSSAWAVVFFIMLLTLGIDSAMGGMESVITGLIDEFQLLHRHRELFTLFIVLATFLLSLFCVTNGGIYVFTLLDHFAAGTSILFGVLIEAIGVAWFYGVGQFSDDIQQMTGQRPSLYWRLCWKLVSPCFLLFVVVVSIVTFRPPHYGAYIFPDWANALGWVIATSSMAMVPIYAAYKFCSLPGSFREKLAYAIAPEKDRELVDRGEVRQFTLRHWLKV
rSERT, sequence (P31652 whole entry): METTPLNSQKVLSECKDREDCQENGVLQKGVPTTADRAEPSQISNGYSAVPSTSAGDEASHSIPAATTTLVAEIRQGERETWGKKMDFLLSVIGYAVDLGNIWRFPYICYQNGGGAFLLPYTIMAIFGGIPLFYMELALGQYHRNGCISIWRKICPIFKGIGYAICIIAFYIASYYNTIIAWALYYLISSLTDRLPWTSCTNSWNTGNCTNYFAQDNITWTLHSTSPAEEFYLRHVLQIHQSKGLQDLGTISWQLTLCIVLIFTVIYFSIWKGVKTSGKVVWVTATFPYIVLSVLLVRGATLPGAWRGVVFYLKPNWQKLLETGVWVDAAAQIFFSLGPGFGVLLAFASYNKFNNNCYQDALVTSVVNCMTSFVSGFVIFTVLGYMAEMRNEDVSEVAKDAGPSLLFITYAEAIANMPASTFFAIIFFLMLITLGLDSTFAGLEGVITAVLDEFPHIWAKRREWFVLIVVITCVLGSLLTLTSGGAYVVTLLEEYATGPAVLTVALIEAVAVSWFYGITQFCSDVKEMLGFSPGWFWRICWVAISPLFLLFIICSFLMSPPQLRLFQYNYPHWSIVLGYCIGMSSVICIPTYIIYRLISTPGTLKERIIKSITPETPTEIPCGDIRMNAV
rNET, sequence (Q63380 1-617): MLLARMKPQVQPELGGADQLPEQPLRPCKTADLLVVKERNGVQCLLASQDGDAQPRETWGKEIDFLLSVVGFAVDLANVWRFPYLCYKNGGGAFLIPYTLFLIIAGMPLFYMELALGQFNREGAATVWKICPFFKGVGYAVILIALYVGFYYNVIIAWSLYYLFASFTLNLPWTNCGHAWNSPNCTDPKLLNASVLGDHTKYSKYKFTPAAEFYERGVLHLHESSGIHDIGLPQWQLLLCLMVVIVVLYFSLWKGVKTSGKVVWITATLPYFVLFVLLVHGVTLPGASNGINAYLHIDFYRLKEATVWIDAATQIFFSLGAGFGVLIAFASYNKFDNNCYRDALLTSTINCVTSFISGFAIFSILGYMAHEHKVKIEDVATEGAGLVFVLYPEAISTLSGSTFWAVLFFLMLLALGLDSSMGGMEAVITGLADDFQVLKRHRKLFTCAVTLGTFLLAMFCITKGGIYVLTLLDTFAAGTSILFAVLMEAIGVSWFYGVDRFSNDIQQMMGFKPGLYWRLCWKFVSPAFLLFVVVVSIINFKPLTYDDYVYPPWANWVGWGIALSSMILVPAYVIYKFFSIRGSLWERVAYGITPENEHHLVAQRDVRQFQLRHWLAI

One may read the IC50 as the point on the concentration scale where inhibition reaches its midpoint. As a reminder, the EC50 is the concentration that produces a half-maximal response. `CNC(C)C(=O)c1ccccc1C(F)(F)F` (centres unmarked) [2-TFMAP, 2-(methylamino)-1-(2-tri-fluoromethylphenyl)propan-1-one]: the values for the IC50 against hNET [1], against hDAT and on hSERT [3] were 10000 ± 3000 nM, 689000 ± 160000 nM and 239000 ± 13000 nM, respectively. Besides, the EC50 on rDAT [2] is 8000 ± 900 nM; on rSERT (setting [13]), 8400 ± 800 nM; on rNET (setting [14]) it was 2200 ± 300 nM.
As to `CNC(C)C(=O)c1cccc(C(F)(F)F)c1` (centres unmarked) [3-TFMAP, 2-(methylamino)-1-(3-trifluoromethylphenyl)propan-1-one], the 50% inhibitory concentration (IC50) is 3000 ± 800 nM on hNET [1], 136000 ± 8000 nM on hDAT and 11300 ± 400 nM against hSERT [3]. Also, the EC50 amounted to 610 ± 90 nM on rDAT [2], 380 ± 60 nM at rSERT (setting [13]) and 2700 ± 800 nM on rNET (setting [14]). The “Fold more potent than methcathinone as [3H]5-HT releasing agent” value at rSERT was found to be 10 fold.
As to `CNC(C)C(=O)c1cccc(Br)c1` (centres unmarked) [3-bromomethcathinone], in test [4], the “Locomotor effects in vivo compared to methcathinone” value is listed as “fewer locomotor effects”.
In the case of `CNC(C)C(=O)c1ccc(C(F)(F)F)cc1` (centres unmarked) [4-TFMAP, 2-(methylamino)-1-(4-trifluoromethylphenyl)propan-1-one], the figures for the IC50 against hNET [1], at hDAT and against hSERT [3] were 3000 ± 900 nM, 200000 ± 50000 nM and 4500 ± 600 nM, respectively. Further, the “Effect on extracellular dopamine in nucleus accumbens” value in test [5] is reported as “no effect; also recorded: did not stimulate dopamine release”. Also, the “Potency on dialysate 5-HT relative to methcathinone” value in test [6] (nucleus accumbens) is “approximately 1/3”. Besides, in test [6], the “Effect on extracellular 5-HT in nucleus accumbens” value is listed as “increased extracellular 5-HT; also recorded: dose-related increase in 5-HT efflux”. The EC50 on rDAT [2] turned out to be 2700 ± 300 nM; at rSERT (EC50 for [3H]5-HT release at rSERT, rat brain synaptosomes), 186 nM; at rSERT (setting [13]), 190 ± 30 nM; on rNET (read-out: EC50 for [3H]MPP+ release at rNET) it was 867 nM; on rNET (setting [14]), 900 ± 300 nM. Moreover, the “Fold more potent than methcathinone as [3H]5-HT releasing agent” value on rSERT is 10 fold. Further, the “Effect on horizontal locomotor activity” value in test [7] is on record as “no effect; also recorded: nor did it stimulate locomotor activity”.
In the case of `CNC(C)C(=O)c1ccc(Br)cc1` (centres unmarked) [4-bromomethcathinone], the “Locomotor effects in vivo compared to methcathinone” value in test [4] is reported as “fewer locomotor effects”.
Take `CNC(C)C(=O)c1ccccc1` (centres unmarked) [Methcathinone, reference compound]: the “Potency as dopamine releasing agent relative to 5-HT releaser in vivo” value in [5] (rat nucleus accumbens) is “about twice as potent”. The “Effect on extracellular dopamine in nucleus accumbens” value in [5] is listed as “large dose-dependent increases”. The “Effect on extracellular 5-HT in nucleus accumbens” value in test [6] is given as “large dose-dependent increases”. Moreover, the EC50 on rDAT [2] (read-out: DAT [3H]MPP+ release EC50, rat striatal synaptosomes, mean ±S.E.M.) worked out at 20 ± 1 nM; at rSERT (read-out: SERT [3H]5-HT release EC50, rat brain synaptosomes, mean ±S.E.M.) it was 4000 ± 1000 nM; on rNET (setting [14]) it was 20 ± 3 nM. For the same compound, the IC50 on rDAT [8] is 360 ± 60 nM; on hSERT [9], 35000 ± 5000 nM; on hNET [10] it was 500 ± 100 nM.
As to `CNC(C)C(=O)c1ccc(C)cc1` (centres unmarked) [mephedrone, 4-methylmethcathinone], in test [11], the “Effect on 5-HT release in nucleus accumbens” value is “stimulated both 5-HT and DA release”. For the same compound, the “Effect on DA release in nucleus accumbens” value in [12] was “stimulated both 5-HT and DA release”. The “Effect on locomotor activity” value in [4] (1 and 3 mg/kg, ref Baumann et al., 2012, Kehr et al. (2011)) is recorded as “dose-related locomotor stimulation”.
Usually Km stands for the concentration of substrate that gives half-maximal velocity. Turning to [^3H]methcathinone, the Michaelis-Menten constant (Km) with human SERT was 0.244 µM.
